According to ChEMBL document CHEMBL1150387, “Development and experimental validation of a docking strategy for the generation of kinase-targeted libraries” (J Med Chem, 2008):
Each block holds one molecule with its values, some of them ahead of it.

How the values were obtained:
[1] = molecular target: Focal adhesion kinase 1 (Homo sapiens) (UniProt Q05397); test: Inhibition of FAK at 10 uM by HTRF assay relative to control
Method in brief: (§1)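 HTRF kinase assay, one panel of kinases. Inhibitor stock 50 µM in 100% DMSO; tested at 10 µM. ATP and substrate at final levels near Km. Final buffer: 50 mM Hepes/NaOH pH 7.4, 40 µM Na3VO4, 0.005% Tween-20, 1 mM DTT, MnCl2 or MgCl2 at kinase-dependent levels. Started by adding ATP/substrate. Reaction run at room temperature, time varied by kinase. Detection mix in 50 mM Hepes pH 7.4, 0.1% BSA, 150 mM KF, incubated ≥1 h at room temperature. Activity expressed as % of uninhibited control; n=2.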

[2] = molecular target: Epidermal growth factor receptor (Homo sapiens) (UniProt P00533); test: Inhibition of EGFR at 10 uM by HTRF assay relative to control; method in brief: as §1
[3] = molecular target: Cyclin-dependent kinase 2 (Homo sapiens) (UniProt P24941); test: Inhibition of CDK2 at 10 uM by HTRF assay relative to control; method in brief: as §1
[4] = molecular target: Vascular endothelial growth factor receptor 1 (Homo sapiens) (UniProt P17948); test: Inhibition of FLT1 at 10 uM by HTRF assay relative to control; method in brief: as §1
[5] = molecular target: Serine/threonine-protein kinase Chk2 (Homo sapiens) (UniProt O96017); test: Inhibition of CHK2 at 10 uM by HTRF assay relative to control; method in brief: as §1
[6] = molecular target: T1, Serine/threonine-protein kinase Chk1 (Homo sapiens) (UniProt O14757); test: Inhibition of CHK1 at 10 uM by HTRF assay relative to control; method in brief: as §1
T1 sequence (whole entry): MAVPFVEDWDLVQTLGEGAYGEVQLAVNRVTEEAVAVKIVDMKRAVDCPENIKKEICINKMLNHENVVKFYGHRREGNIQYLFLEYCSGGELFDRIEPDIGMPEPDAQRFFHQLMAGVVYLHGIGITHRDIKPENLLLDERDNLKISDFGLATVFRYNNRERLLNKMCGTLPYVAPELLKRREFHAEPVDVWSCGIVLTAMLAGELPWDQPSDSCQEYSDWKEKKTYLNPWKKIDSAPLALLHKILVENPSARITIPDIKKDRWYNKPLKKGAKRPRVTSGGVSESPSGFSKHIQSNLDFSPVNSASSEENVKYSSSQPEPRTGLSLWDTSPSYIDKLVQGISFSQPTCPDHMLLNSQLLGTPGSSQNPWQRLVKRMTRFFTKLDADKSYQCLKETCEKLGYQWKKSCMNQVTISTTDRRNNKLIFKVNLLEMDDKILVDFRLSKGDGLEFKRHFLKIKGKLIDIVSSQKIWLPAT

[7] = molecular target: Rho-associated protein kinase 2 (Homo sapiens) (UniProt O75116); test: Inhibition of ROCK2 at 10 uM by HTRF assay relative to control; method in brief: as §1
[8] = molecular target: RAC-alpha serine/threonine-protein kinase (Homo sapiens) (UniProt P31749); test: Inhibition of AKT1/PKBalpha at 10 uM by HTRF assay relative to control; method in brief: as §1
[9] = molecular target: Mitogen-activated protein kinase 14 (Homo sapiens) (UniProt Q16539); test: Inhibition of p38alpha at 10 uM by HTRF assay relative to control; method in brief: as §1
[10] = molecular target: T2, Mitogen-activated protein kinase 12 (Homo sapiens) (UniProt P53778); test: Inhibition of p38-gamma at 10 uM by HTRF assay relative to control; method in brief: as §1
T2 sequence (whole entry): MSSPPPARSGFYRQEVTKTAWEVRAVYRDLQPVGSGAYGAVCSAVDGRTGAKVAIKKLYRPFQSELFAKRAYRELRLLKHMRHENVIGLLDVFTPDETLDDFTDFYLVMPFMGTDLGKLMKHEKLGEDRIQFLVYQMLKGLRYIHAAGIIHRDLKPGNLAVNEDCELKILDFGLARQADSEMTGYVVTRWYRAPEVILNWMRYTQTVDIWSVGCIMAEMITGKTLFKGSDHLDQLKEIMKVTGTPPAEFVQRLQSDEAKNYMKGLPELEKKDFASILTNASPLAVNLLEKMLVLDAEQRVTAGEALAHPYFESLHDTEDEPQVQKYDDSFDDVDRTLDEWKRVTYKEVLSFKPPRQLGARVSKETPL

[11] = molecular target: T3, Calcium/calmodulin-dependent protein kinase type IV (Homo sapiens) (UniProt Q16566); test: Inhibition of CaMK4 at 10 uM by HTRF assay relative to control; method in brief: as §1
T3 sequence (whole entry): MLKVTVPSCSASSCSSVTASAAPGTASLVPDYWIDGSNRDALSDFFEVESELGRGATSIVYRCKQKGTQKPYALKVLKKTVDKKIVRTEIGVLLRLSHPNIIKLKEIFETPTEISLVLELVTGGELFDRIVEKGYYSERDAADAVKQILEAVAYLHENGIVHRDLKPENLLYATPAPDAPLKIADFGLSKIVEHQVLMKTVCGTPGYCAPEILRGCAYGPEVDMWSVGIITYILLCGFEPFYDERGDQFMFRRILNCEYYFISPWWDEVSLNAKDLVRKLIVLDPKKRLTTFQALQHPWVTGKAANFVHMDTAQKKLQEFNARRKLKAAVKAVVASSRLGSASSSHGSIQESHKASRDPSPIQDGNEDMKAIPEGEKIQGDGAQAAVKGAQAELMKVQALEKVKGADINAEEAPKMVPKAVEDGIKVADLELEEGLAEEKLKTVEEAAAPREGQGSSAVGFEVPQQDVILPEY

[12] = molecular target: Tyrosine-protein kinase ABL1 (Homo sapiens) (UniProt P00519); test: Inhibition of Abl at 10 uM by HTRF assay relative to control; method in brief: as §1
[13] = molecular target: MAP kinase-activated protein kinase 2 (Homo sapiens) (UniProt P49137); test: Inhibition of MAPKAPK2 at 10 uM by HTRF assay relative to control; method in brief: as §1
[14] = molecular target: Vascular endothelial growth factor receptor 2 (Homo sapiens) (UniProt P35968); test: Inhibition of KDR at 10 uM by HTRF assay relative to control; method in brief: as §1
[15] = molecular target: Cyclin-dependent kinase 1 (Homo sapiens) (UniProt P06493); test: Inhibition of CDK1 at 10 uM by HTRF assay relative to control; method in brief: as §1
[16] = molecular target: Mitogen-activated protein kinase 8 (Homo sapiens) (UniProt P45983); test: Inhibition of JNK1 at 10 uM by HTRF assay relative to control; method in brief: as §1
Mitogen-activated protein kinase 8 (Homo sapiens), sequence (P45983 whole entry): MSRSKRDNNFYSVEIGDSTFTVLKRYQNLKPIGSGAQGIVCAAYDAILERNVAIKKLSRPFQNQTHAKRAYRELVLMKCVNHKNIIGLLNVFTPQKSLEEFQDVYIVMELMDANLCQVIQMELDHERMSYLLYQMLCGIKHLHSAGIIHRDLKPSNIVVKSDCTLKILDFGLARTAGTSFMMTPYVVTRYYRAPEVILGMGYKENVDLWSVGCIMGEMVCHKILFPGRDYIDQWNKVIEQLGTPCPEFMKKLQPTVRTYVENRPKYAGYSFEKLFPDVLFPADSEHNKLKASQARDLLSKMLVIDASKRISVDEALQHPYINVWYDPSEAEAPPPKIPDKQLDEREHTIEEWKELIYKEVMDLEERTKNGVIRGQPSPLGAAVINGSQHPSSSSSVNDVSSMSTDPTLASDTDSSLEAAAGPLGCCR

Rho-associated protein kinase 2 (Homo sapiens), sequence (O75116 whole entry, looked up): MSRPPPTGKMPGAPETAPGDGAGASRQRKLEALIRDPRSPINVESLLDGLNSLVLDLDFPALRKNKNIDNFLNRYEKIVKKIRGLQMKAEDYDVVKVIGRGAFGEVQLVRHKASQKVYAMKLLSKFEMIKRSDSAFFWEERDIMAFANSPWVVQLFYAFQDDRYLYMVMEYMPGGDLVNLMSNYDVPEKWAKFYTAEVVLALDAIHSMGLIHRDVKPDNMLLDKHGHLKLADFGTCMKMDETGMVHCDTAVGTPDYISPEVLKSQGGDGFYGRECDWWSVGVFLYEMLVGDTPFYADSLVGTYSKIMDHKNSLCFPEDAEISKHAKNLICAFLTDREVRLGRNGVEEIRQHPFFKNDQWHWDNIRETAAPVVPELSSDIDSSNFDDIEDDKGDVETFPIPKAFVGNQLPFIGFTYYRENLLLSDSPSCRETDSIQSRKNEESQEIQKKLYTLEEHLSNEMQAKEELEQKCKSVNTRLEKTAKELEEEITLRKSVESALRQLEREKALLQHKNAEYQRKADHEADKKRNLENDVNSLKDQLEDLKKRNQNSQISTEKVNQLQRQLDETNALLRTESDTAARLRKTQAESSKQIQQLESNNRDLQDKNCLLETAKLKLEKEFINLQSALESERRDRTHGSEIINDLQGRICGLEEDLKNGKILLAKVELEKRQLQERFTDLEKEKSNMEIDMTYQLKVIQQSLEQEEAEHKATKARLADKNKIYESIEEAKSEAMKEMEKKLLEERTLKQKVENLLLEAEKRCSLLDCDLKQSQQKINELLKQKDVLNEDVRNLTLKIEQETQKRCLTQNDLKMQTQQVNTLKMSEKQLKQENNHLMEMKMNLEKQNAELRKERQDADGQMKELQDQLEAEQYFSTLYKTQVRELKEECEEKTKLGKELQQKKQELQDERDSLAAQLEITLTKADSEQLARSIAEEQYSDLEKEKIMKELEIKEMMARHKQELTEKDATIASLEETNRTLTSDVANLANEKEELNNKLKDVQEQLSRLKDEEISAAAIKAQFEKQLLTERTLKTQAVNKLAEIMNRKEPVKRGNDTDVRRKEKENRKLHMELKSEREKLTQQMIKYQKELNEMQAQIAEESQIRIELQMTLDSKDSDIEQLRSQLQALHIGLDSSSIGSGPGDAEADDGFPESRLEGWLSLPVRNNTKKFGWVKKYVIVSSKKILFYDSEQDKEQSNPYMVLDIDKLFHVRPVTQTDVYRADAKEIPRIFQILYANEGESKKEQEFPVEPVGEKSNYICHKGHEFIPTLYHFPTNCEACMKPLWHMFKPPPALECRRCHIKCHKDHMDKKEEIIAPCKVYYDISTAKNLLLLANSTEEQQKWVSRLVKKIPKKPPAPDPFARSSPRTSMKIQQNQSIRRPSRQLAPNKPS
Epidermal growth factor receptor (Homo sapiens), sequence (P00533 whole entry): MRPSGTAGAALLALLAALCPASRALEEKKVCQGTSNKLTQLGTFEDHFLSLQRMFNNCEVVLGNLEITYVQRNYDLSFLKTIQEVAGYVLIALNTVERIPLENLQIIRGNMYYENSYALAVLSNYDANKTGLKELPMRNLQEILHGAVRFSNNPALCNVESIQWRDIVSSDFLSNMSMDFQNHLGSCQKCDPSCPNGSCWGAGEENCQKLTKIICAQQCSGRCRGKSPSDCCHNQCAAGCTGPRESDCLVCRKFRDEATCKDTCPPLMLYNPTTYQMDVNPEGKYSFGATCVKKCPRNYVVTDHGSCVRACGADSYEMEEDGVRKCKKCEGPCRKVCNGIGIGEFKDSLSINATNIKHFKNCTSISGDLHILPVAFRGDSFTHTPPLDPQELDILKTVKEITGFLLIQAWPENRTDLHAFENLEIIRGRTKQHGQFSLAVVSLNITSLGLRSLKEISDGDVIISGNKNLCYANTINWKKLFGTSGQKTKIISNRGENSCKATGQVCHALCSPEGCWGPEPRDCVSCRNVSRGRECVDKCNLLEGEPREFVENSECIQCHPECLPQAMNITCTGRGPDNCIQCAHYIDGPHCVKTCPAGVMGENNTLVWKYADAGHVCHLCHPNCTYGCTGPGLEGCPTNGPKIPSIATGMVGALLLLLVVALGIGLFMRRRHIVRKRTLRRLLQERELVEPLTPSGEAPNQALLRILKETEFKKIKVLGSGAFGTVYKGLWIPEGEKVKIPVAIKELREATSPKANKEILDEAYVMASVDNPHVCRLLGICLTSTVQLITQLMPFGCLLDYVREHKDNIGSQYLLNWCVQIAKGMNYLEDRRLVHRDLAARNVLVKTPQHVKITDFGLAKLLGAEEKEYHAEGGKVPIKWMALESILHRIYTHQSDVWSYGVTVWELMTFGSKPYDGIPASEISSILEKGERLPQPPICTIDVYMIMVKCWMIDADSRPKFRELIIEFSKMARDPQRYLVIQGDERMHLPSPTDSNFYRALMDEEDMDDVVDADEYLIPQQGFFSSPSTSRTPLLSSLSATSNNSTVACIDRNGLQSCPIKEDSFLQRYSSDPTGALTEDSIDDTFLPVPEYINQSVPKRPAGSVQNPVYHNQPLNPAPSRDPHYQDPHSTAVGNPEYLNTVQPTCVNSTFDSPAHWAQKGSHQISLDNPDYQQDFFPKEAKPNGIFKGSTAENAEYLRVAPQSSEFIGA
MAP kinase-activated protein kinase 2 (Homo sapiens), sequence (P49137 whole entry, looked up): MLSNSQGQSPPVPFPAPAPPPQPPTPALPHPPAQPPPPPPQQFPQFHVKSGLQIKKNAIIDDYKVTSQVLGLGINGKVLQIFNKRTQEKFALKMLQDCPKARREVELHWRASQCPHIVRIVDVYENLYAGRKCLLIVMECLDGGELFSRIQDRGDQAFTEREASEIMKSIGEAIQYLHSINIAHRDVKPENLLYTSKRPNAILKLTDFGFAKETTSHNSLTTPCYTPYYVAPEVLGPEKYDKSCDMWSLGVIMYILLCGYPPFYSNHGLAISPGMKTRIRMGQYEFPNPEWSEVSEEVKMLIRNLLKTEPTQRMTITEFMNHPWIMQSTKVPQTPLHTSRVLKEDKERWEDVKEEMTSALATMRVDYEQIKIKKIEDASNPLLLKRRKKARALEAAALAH
Focal adhesion kinase 1 (Homo sapiens), sequence (Q05397 2-1052 limits assumed): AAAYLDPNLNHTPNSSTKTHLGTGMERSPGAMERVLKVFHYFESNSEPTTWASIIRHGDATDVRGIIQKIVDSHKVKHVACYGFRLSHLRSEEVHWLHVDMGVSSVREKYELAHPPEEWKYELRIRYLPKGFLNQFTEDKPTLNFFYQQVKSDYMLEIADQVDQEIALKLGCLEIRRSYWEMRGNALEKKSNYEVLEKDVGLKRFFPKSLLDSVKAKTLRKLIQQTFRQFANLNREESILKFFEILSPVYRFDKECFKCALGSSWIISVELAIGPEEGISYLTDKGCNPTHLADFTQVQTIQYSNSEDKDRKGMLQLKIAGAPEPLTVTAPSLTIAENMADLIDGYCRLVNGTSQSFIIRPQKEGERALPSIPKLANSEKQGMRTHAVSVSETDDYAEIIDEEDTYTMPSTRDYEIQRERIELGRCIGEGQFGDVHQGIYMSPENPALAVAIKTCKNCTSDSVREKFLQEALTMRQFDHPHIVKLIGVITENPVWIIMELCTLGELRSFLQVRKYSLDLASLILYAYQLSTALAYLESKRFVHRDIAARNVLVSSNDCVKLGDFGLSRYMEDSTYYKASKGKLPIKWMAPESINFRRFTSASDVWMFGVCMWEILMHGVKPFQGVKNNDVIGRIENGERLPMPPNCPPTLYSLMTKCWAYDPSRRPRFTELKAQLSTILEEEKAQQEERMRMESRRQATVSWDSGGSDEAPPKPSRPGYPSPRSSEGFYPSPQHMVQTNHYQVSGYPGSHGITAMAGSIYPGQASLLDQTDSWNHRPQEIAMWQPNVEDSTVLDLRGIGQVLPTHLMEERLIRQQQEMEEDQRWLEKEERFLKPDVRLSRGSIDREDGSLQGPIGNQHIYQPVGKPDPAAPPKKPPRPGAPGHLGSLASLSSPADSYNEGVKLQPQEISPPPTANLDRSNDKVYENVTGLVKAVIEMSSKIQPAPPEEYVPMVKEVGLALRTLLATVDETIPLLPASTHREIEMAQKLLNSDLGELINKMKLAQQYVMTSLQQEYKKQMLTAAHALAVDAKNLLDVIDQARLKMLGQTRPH
Cyclin-dependent kinase 1 (Homo sapiens), sequence (P06493 whole entry, looked up): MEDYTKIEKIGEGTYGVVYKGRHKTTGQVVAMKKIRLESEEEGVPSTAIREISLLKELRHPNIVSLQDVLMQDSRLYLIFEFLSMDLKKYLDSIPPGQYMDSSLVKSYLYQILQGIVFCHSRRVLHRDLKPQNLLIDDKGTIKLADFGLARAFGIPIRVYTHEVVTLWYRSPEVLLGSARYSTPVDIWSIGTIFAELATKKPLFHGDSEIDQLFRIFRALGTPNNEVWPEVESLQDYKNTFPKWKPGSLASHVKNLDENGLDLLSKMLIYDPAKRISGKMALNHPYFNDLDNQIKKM

SMILES: Cc1cccc(Oc2ccnc(N3CCN(CC(=O)Nc4cccc5c4CCCC5)CC3)n2)c1
inhibition [1]: 0%
inhibition [2]: 0%
inhibition [3]: 4%
inhibition [4]: 0%
inhibition [5]: 3%
inhibition [6]: 5%
inhibition [7]: 0%
inhibition [8]: 1%
inhibition [9]: 16%
inhibition [10]: 0%
inhibition [11]: 0%
inhibition [12]: 1%
inhibition [13]: 0%
inhibition [14]: 0%
inhibition [15]: 0%
inhibition [16]: 0%

SMILES: CN(CCc1ccccn1)C(=O)c1cccc(Nc2nccc(Nc3ccc4ncsc4c3)n2)c1
inhibition [1]: 78%
inhibition [2]: 23%
inhibition [3]: 12%
inhibition [4]: 72%
inhibition [5]: 7%
inhibition [6]: 0%
inhibition [7]: 7%
inhibition [8]: 0%
inhibition [9]: 19%
inhibition [10]: 1%
inhibition [11]: 0%
inhibition [12]: 69%
inhibition [13]: 1%
inhibition [14]: 95%
inhibition [15]: 0%
inhibition [16]: 70%

SMILES: CN(C)c1ccc(C(=O)N2CCN(c3ncnc4c3CN(Cc3ccccc3)CC4)CC2)c2ccccc12
inhibition [1]: 0%
inhibition [2]: 0%
inhibition [3]: 5%
inhibition [4]: 0%
inhibition [5]: 6%
inhibition [6]: 4%
inhibition [7]: 0%
inhibition [8]: 4%
inhibition [9]: 4%
inhibition [10]: 0%
inhibition [11]: 0%
inhibition [12]: 8%
inhibition [13]: 3%
inhibition [14]: 3%
inhibition [15]: 0%
inhibition [16]: 6%

SMILES: Nc1nc(Nc2ccc(C(=O)NCCc3ccncc3)cc2)cc(N2CCOCC2)n1
inhibition [1]: 3%
inhibition [2]: 0%
inhibition [3]: 2%
inhibition [4]: 0%
inhibition [5]: 0%
inhibition [6]: 2%
inhibition [7]: 1%
inhibition [8]: 2%
inhibition [9]: 10%
inhibition [10]: 3%
inhibition [11]: 0%
inhibition [12]: 6%
inhibition [13]: 1%
inhibition [14]: 13%
inhibition [15]: 0%
inhibition [16]: 11%

SMILES: Cc1cccc(N(C)c2cc(Nc3cccc(C(=O)N(CC(C)C)CC(C)C)c3)ncn2)c1
inhibition [1]: 1%
inhibition [2]: 84%
inhibition [3]: 6%
inhibition [4]: 5%
inhibition [5]: 0%
inhibition [6]: 0%
inhibition [7]: 0%
inhibition [8]: 0%
inhibition [9]: 0%
inhibition [10]: 2%
inhibition [11]: 0%
inhibition [12]: 10%
inhibition [13]: 0%
inhibition [14]: 5%
inhibition [15]: 0%
inhibition [16]: 0%

SMILES: Cc1cccc(Nc2ncnc3c2CN(C(=O)c2ccc(N(C)C)c4ccccc24)CC3)c1
inhibition [1]: 7%
inhibition [2]: 31%
inhibition [3]: 24%
inhibition [4]: 1%
inhibition [5]: 2%
inhibition [6]: 3%
inhibition [7]: 1%
inhibition [8]: 0%
inhibition [9]: 1%
inhibition [10]: 2%
inhibition [11]: 0%
inhibition [12]: 7%
inhibition [13]: 0%
inhibition [14]: 6%
inhibition [15]: 0%
inhibition [16]: 0%

Other lines, results leading:

inhibition [1]: 4%
inhibition [2]: 0%
inhibition [3]: 3%
inhibition [4]: 0%
inhibition [5]: 0%
inhibition [6]: 3%
inhibition [7]: 0%
inhibition [8]: 0%
inhibition [9]: 3%
inhibition [10]: 0%
inhibition [11]: 0%
inhibition [12]: 5%
inhibition [13]: 2%
inhibition [14]: 11%
inhibition [15]: 0%
inhibition [16]: 0%
SMILES: Cc1cccc(Oc2ccnc(N3CCC[C@H]3C(=O)NCCCn3ccnc3)n2)c1

inhibition [1]: 7%
inhibition [2]: 2%
inhibition [3]: 1%
inhibition [4]: 5%
inhibition [5]: 2%
inhibition [6]: 2%
inhibition [7]: 2%
inhibition [8]: 0%
inhibition [9]: 7%
inhibition [10]: 1%
inhibition [11]: 0%
inhibition [12]: 0%
inhibition [13]: 1%
inhibition [14]: 10%
inhibition [15]: 0%
inhibition [16]: 0%
SMILES: Nc1nc(Nc2ccc3ncsc3c2)cc(N2CCC[C@H]2C(=O)N[C@@H](CO)c2ccccc2)n1

inhibition [1]: 4%
inhibition [2]: 0%
inhibition [3]: 12%
inhibition [4]: 13%
inhibition [5]: 0%
inhibition [6]: 3%
inhibition [7]: 0%
inhibition [8]: 2%
inhibition [9]: 0%
inhibition [10]: 0%
inhibition [11]: 0%
inhibition [12]: 11%
inhibition [13]: 0%
inhibition [14]: 5%
inhibition [15]: 0%
inhibition [16]: 10%
SMILES: COc1cccc(Nc2cc(N3CCC[C@H]3C(=O)NCCN3CCCCC3)nc(N)n2)c1
